Source: PubChem BioAssay
Shown are actives, neighbours in structure and some others; about 1.4% of the full set was active somewhere.
TDP2 inh – TDP2 (human) inhibition, absorbance primary screen. O95551. recombinant TDP2, T5PNP hydrolysis, p-nitrophenol absorbance 415 nm. inhibition, % at 12.8 µM. actives 0.34% (n = 370,000). AID 720702;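 active means inhibition above the mean of all tested compounds plus 3 SD, set per campaign, cut at about 25% in these data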;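 further: 0% = DMSO with enzyme and 100% = buffer with substrate but no TDP2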
Target sequence (O95551 whole entry, looked up): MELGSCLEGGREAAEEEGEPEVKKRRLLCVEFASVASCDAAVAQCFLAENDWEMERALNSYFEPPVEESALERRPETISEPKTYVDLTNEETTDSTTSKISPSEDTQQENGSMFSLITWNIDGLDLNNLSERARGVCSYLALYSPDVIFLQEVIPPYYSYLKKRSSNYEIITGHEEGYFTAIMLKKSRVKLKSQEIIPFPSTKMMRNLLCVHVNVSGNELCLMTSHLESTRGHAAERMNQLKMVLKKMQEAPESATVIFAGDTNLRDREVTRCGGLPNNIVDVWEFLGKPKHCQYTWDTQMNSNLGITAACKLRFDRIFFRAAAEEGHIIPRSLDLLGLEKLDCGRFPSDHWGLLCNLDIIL
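Incubation: 2 h at 37 °C; Test system: recombinant human TDP2; Quantity: enzyme 120 nM; Read-out basis: percent inhibition; Medium: 50 mM Tris-HCl pH 7.5 with Mg2+, KCl, DTT, BSA; Repeats: single replicate; Compound: 12.8 µM single point, 1% DMSO; Signal: epi absorbance; Reagent: 5 mM T5PNP chromogenic substrate; Benchmarks: no-enzyme high, DMSO-plus-enzyme low.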
CTSL1 counter – blocks F. hepatica cathepsin L1 in PFM18AAP counter-screen; actives 0.49% (n = 300,000); AID 1906; recombinant F. hepatica cathepsin L1, Z-Leu-Arg-MCA fluorescence; inhibition, % at 5.96 µM;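 active means inhibition above the mean of all tested compounds plus 3 SD, set per screening campaign, cut at about 17% in these data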;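 further: 0% = plate median of test compound wells and 100% = 1 µM Z-Phe-Ala-diazomethylketone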
PAD4 FP inh – inhibitors of human PAD4 | Q9UM07 | recombinant PAD4, RCA probe fluorescence polarization | inhibition, % at 6.36 µM | actives 0.41% (n = 330,000) | AID 485272;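 active means percent inhibition above a cutoff equal to the mean of all tested compounds plus 3 SD, cut at about 15% in these data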;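 further: 0% = PAD4 with RCA probe and DMSO and 100% = probe without PAD4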
GSTO1 counter – blocks human GSTO1 in RBBP9 counter-screen | P78417 | recombinant GSTO1, activity-based probe fluorescence polarization | inhibition, % at 5.96 µM | actives 1.1% (n = 300,000);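 active means inhibition above the campaign mean inhibition plus 3 SD, cut at about 35% in these data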;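 further: 0% = GSTO1-1 with DMSO and 100% = wells lacking GSTO1-1 enzyme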
GSTO1 confirm – confirmation of human GSTO1 inhibitors. inhibition, % at 5.96 µM. AID 2176. shares compounds with GSTO1 counter. recombinant GSTO1, probe fluorescence polarization. actives 54% (n = 2,400);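 active means inhibition above the primary screen's cutoff, its mean inhibition plus 3 SD, cut at about 35% in these data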;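 further: loss of polarization as inhibitors block binding of rhodamine sulfonate ester activity probe; 0% = GSTO1 with DMSO and 100% = wells lacking GSTO1 enzyme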
GSTO1 ABPP inh – GSTO1 (human) inhibition by gel ABPP | shares compounds with GSTO1 counter | AID 463110 | recombinant GSTO1, gel ABPP SE-Rh probe fluorescence | actives 30% (n = 130) | inhibition, % at 1 µM;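 active means inhibition of the enzyme GSTO1 above about 75%, limit read from the data; inactive means inhibition below that limit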
* marks the source's active call; other numbers are inactive results; . = no result given.

SMILES	TDP2 inh	CTSL1 counter	PAD4 FP inh	GSTO1 counter	GSTO1 confirm	others
CCC[C@H]1[C@@H](NCC2CCCCC2)CC[C@@]23CCCN2C(=O)CCC[C@@H]13	-8.5	.	.	.	.
CC1CN(Cc2c(O)ccc3c2oc(=O)c2ccccc23)CC(C)O1 (stereo unspecified)	0.2	-3.5	-6.3	42.3*	45.6*
c1ccc2c3c([nH]c2c1)-c1[nH]ncc1CC3	5.6	-0.2	6.6	74.1*	10.9
CC1=C(C)/C(=N/OC(=O)c2cccc([N+](=O)[O-])c2)C=CC1=O	.	17.4*	-2.0	47.2*	-0.2
Cc1ccc(S(=O)(=O)/N=C2/C=C(Sc3ncn[nH]3)C(=O)c3ccccc32)c(C)c1	.	102.8*	15.5*	91.2*	92.7*
O=[N+]([O-])c1cccc(N(CC2CO2)S(=O)(=O)c2ccccc2)c1 (stereo unspecified)	6.8	2.7	-2.5	100.6*	98.0*	GSTO1 ABPP inh=50.0
NC(=O)C1(C(N)=O)OC1c1ccc(Cl)c(Cl)c1 (stereo unspecified)	-6.4	-1.8	-1.9	65.5*	76.9*	GSTO1 ABPP inh=30.0
C=CCn1c(NC(=O)c2ccc(Br)o2)c(S(=O)(=O)c2ccccc2)c2nc3ccccc3nc21	23.3	9.8	20.2*	65.2*	7.0
COC(=O)C1Cc2ccccc2CN1C(=O)CCl (stereo unspecified)	5.9	47.7*	-4.5	89.6*	99.0*
O=C(Nc1nc(-c2ccco2)c(-c2ccco2)s1)c1cnccn1	2.6	5.9	-10.1	44.7*	10.1
NC(=O)c1ccc(-n2nnnc2SCC(=O)Nc2ccccc2)cc1	-12.7	-1.9	1.2	-0.7	.
C=CCn1c(SCC(=O)Nc2ccccc2-c2ccccc2)nnc1-c1ccc(Cl)cc1	-12.4	.	.	.	.
CN1CCN(c2ccc3c(c2)Oc2ccccc2CN(Cc2cn(Cc4ccc(F)cc4)nn2)S3(=O)=O)CC1	-0.7	.	.	.	.
O=C(NCc1ccc2c(c1)OCO2)c1nnc(Cc2ccc(Cl)cc2)o1	4.4	1.5	-1.8	59.0*	0.9
C=CCNC(=O)COc1ccc(Br)cc1Cl	2.1	-1.3	-1.3	66.0*	5.1
CN1C(=O)c2cc(NC(=O)Nc3ccccc3)ccc2OC[C@H]2O[C@@H](CC(=O)NC3CCC3)CC[C@@H]21	5.8	.	.	.	.
COc1cccc(N=Nc2c(=O)[nH]n3c(C)cc(C)nc23)c1	-14.6	3.2	-9.1	38.1*	3.3
CN(C)S(=O)(=O)c1cccc(NC(=S)Nc2cc(Cl)cc(Cl)c2)c1	8.5	0.4	0.4	-8.6	.
COC(=O)[C@]12CCCCC=C1N(Cc1cccc3ccccc13)C(=O)[C@H](CC(=O)NCc1ccc(OC)c(OC)c1)C2	9.3	.	.	.	.
O=c1[nH]nc(CNc2ccc(C(F)(F)F)cc2)c2ccccc12	-14.9	1.2	0.8	-42.1	.
CCc1ccccc1-c1cc(C(=O)OC)c2n(c1=O)CCC2	2.8	.	.	.	.
CCOC(=O)c1c(CN(C)C)n(C)c2c(O)c(N=NC(N)=O)c3ccc(Br)cc3c12	13.5	20.4*	-10.3	49.3*	28.9
CCOC(=O)C1=C(C)N(c2ccc(C)cc2)C(=O)/C1=C\c1ccc(O)c(OC)c1	4.3	7.0	-3.9	46.1*	7.0
CC(=O)Oc1ccc(OC(C)=O)c(SCCCCCN2CCOCC2)c1	4.1	-16.7	-6.8	79.5*	5.9
COc1ccc(-n2c(SCC(=O)Nc3ccc(S(=O)(=O)Nc4cc(C)nc(C)n4)cc3)nnc2-c2ccco2)cc1	-3.7	.	.	.	.
SMILES	TDP2 inh	CTSL1 counter	PAD4 FP inh	GSTO1 counter	GSTO1 confirm	others
Cc1nc(SCC(=O)N(C)c2ccccc2)[nH]c(=O)c1C	6.0	.	.	.	.
CC(C)CNC(=O)C1CSCCS(=O)(=O)N1Cc1ccc(F)cc1 (stereo unspecified)	4.8	.	.	.	.
CCN=C1NN=C(c2ccc(C)cc2)CS1	-1.6	-0.2	8.6	4.5	.
O=C(COC(=O)c1cc(-c2ccco2)nc2ccccc12)NCc1ccccc1	-14.7	-3.5	-3.9	5.4	.
Cc1ccc(S(=O)(=O)N(C)[C@H]2C[C@H]3c4cc(-c5ccccc5C)ccc4CCN3C[C@H]2[C@H](C)O)cc1	1.7	.	.	.	.
O=C(CNC(=S)NC(=O)c1ccc(Br)o1)c1ccccc1	3.3	-2.8	0.5	45.9*	15.2
O=c1[nH]c2ccccc2c(O)c1SCCO	3.2	-3.9	1.4	3.1	.
